Screens: PubChem BioAssay, several laboratories
FXIIa inh = factor XIIa (human) inhibition. P00748. purified FXIIa, Boc-QGR-AMC fluorogenic substrate, 2 h. inhibition, % at 5 µM. hit rate 0.3% among 220,000. AID 800; in the data active = inhibition above about 40%;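 also: 0% = enzyme with no compound and 100% = blank without enzyme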
Target sequence (P00748 20-372 limits assumed): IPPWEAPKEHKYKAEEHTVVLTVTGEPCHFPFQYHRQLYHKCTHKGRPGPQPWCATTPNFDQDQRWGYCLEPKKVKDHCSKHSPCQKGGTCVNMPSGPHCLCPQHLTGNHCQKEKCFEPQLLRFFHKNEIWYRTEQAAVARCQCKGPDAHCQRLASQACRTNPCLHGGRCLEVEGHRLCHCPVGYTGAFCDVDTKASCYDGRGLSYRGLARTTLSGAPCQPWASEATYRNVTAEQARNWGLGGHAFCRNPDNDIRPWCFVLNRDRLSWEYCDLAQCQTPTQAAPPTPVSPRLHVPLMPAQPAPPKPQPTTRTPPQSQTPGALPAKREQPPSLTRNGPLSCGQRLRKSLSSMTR
Target sequence (P00748 373-615 limits assumed): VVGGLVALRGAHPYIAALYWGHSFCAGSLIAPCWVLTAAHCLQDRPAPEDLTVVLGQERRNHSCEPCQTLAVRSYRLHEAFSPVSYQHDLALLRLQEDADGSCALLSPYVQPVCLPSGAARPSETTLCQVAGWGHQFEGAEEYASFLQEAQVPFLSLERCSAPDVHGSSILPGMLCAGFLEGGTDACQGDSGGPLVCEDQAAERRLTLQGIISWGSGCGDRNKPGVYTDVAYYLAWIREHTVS
AHR activator = human AHR activation | hit rate 2.5% among 320,000 | AHR-responsive luciferase reporter cells, luminescence | activation, % at 5 µM | P35869 | AID 2796; in the data active = activation above about 47%;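 also: 0% = vehicle wells and 100% = reference agonist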
thrombin 1536 = inhibitors of human thrombin; P00734; alpha-thrombin, Boc-VPR-AMC fluorogenic substrate cleavage; inhibition, % at 5 µM; hit rate 0.26% among 220,000; AID 1046;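 active = inhibition at or above 40%; inactive = inhibition below 40%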;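 also: 0% = enzyme with no compound and 100% = wells without enzyme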
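Material: human alpha-thrombin protein. Incubation: reaction at ambient temperature. Technique: fluorescence of released AMC, ex 355 nm, em 460 nm. Control set: no-compound enzyme wells and no-enzyme blanks. Also added: Boc-VPR-AMC substrate, 15 µM final. Buffer or medium: pH 7.5 Tris (50 mM) with NaCl 150 mM, Tween 20 0.05%.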
STAT3 act-1 = STAT3 signaling activation | U3A cells, IL-6 STAT3-luciferase reporter, luminescence; 100% = signal with IL-6 EC80 alone | activation (% of control), % at 5.6 µM | hit rate 0.91% among 190,000;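 active = activation above the screen-wide mean of compound activation plus 3 SD, cut at about 130% in these data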;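 also: 0% = background luminescence of wells with medium and substrate only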
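Material: STAT3-luciferase reporter U3A cells; Probe or stimulus: IL-6 (33 ng/mL); Incubation: compound pre-incubation 1 h before IL-6, then 6 h stimulation at 37 °C; Technique: luminescence from STAT3-driven luciferase reporter; Evaluation: % activation versus median of IL-6-stimulated wells; Controls: IL-6-only high control.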
FXIa inh = inhibitors of human coagulation factor XIa; P03951; purified FXIa, Boc-Glu-Ala-Arg-AMC fluorogenic substrate; inhibition, % at 5 µM; hit rate 0.14% among 220,000; AID 798;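 active = inhibition of at least 40%; inactive = inhibition below 40%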;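 also: fluorescence of freed AMC excited at 355 nm; 0% = enzyme without compound and 100% = no enzyme blank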
hK5 inh = inhibitors of human kallikrein 5; Q9Y337; recombinant hK5, fluorogenic AMC substrate cleavage; inhibition, % at 5 µM; hit rate 0.59% among 210,000;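 active = inhibition of 40% or more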;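 also: 0% = enzyme controls without compound and 100% = no-enzyme blanks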
STAT3 act-2 = STAT3 activation, confirmation assay; shares compounds with STAT3 act-1; U3A STAT3-luciferase reporter, IL-6 potentiation, luminescence; U3A cells lack STAT1; 100 means same as IL-6 alone; potentiation (% of control), % at 5.7 µM; hit rate 64% among 1,200; AID 1267;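 active = percent activation of the STAT3 luciferase reporter above a set limit taken from the earlier primary screen, cut at about 130% in these data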;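 also: 0% = background signal of medium plus substrate and 100% = median of IL-6 with DMSO wells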
NFkB act 2 = activates NF-kappaB, counter-screen to STAT3 activators | human cells, NF-kappaB reporter activation | activation (% of control), % at 5.7 µM | hit rate 11% among 1,200 | shares compounds with STAT3 act-1; in the data active = activation above about 120%;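 also: reporter induced by TNF-alpha stimulation; 100% = median of stimulated DMSO wells and 0% = no signal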
STAT1 act STAT3c = counter-screen for STAT3 activators: STAT1 activation; shares compounds with STAT3 act-1; NIH 3T3 STAT1-luciferase reporter, IFN-gamma, luminescence; activation (% of control), % at 5.7 µM; AID 1318; hit rate 13% among 1,200;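 active = activation above the solvent-only control well mean plus 3 SD, set per screening run, cut at about 120% in these data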;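 also: 100% = IFN-gamma with DMSO median signal so 100% means no change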
* = called active by the depositor; . = no result shown. Only some compounds are listed: those with a hit (about 3.5% of all), similar ones and a draw of the others.

SMILES | FXIIa inh | AHR activator | thrombin 1536 | STAT3 act-1 | FXIa inh | hK5 inh | STAT3 act-2 | NFkB act 2 | STAT1 act STAT3c
CCOC(=O)c1c(C)n(C)c2ccc(OC(C)=O)cc12 | 11 | 25 | -1 | 86 | 4 | -5 | . | . | .
CCc1nc2c(c(=O)c3ccccc3n2C)c(=O)n1CCc1ccc(OC)cc1 | 9 | 41 | 15 | 144* | 14 | 7 | 202* | 92 | 113
Cc1ccccc1NC1=C/C(=N\S(=O)(=O)c2ccc(C(=O)O)cc2)c2ccccc2C1=O | . | 22 | . | . | . | . | . | . | .
CCn1cc(C(=O)N[C@@H](CCSC)C(=O)NCCCN2CCOCC2)c(=O)c2cc3c(cc21)OCO3 | . | 5 | . | . | . | . | . | . | .
COc1ccccc1C(=O)COC(=O)c1ccccc1O | . | 3 | -1 | 151* | 7 | 3 | 150* | 106 | 105
Cc1cccc(C2c3[nH]c4ccccc4c3CCN2C(=O)c2noc3c2CCCC3)n1 (stereo unspecified) | 4 | 19 | -3 | 115 | -2 | . | . | . | .
COc1cccc(-n2c(SCC(N)=O)nc3c([nH]c4ccccc43)c2=O)c1 | 16 | 75* | 1 | 143* | 1 | -3 | 158* | 107 | 97
O=C1N(c2ccccc2)C[C@@H]2C[C@@H](c3cc4ccccc4o3)N3CCC[C@@]123 | 5 | . | -4 | 141* | -2 | -5 | 156* | 43 | 107
CCOC(=O)c1[nH]c2ccccc2c1NC(=O)CC(C)(C)C | 22 | 29 | -1 | 164* | 7 | -4 | 159* | 106 | 89
COC(=O)c1ccc(C2Nc3ccc(/C(C)=N/NC(=O)C(OC)c4ccccc4)cc3C3C=CCC32)cc1 (stereo unspecified) | 3 | 7 | 4 | 93 | -3 | -11 | . | . | .
COc1cccc(OC)c1C(=O)NNC(=O)c1ccccc1-n1cccc1 | 9 | 7 | -11 | 103 | 3 | 9 | . | . | .
COc1ccc(-c2cc(C(=O)N3CCCC(C(F)(F)F)C3)c3ccccc3n2)cc1OC (stereo unspecified) | . | 42 | . | . | . | . | . | . | .
CN(CC(=O)Nc1ccc(F)cc1)C(=O)CCc1ccccc1 | . | 0 | . | . | . | . | . | . | .
C=CCNC(=O)c1oc2ccc(S(=O)(=O)N3CCC4(CC3)OCCO4)cc2c1C | . | 1 | . | . | . | . | . | . | .
NS(=O)(=O)c1ccc(NS(=O)(=O)c2ccc(NC(=O)C3CC3)cc2)cc1 | . | 0 | . | . | . | . | . | . | .
O=C(Nc1ccc(Cl)cc1)C1C2C=CC3(O2)C1C(=O)N(CCCN1CCCCC1)C3C(=O)NC1CCCCC1 (stereo unspecified) | . | -1 | . | . | . | . | . | . | .
Cc1ccc2cccc(NC(=S)NC(=O)c3c(Br)cnn3C)c2n1 | 17 | 36 | 1 | 139* | 7 | -7 | 117 | 108 | 103
C=CCn1cc(/C=N\NC(=O)c2cc3c(ccc4ccccc43)o2)c2ccccc21 | 11 | -1 | 3 | 77 | 3 | -22 | . | . | .
CC(=O)n1cc([C@H]2C=C(C(=O)Nc3ccccc3)O[C@@H](OCCCCO)C2)c2ccccc21 | 5 | 36 | -2 | . | 0 | -2 | . | . | .
CCOC(=O)CN1C(=O)C(O)(c2c(C)[nH]c3ccccc23)c2ccccc21 (stereo unspecified) | 13 | 11 | -3 | 167* | 3 | 2 | 126 | 107 | 94
N#Cc1c(SCC(N)=O)nc2c(c1-c1ccc(OCc3ccccc3)cc1)CCCC2 | . | . | . | 104 | . | . | . | . | .
Cc1ccc(NC(=O)C(c2ccccc2)c2ccccc2)c(O)c1 | . | 6 | . | . | . | . | . | . | .
Cn1c(-c2ccc[nH]c2=O)nc2cc(Cl)ccc21 | 3 | 7 | -4 | 90 | -5 | -22 | . | . | .
COc1cccc(C(=O)OCC(=O)c2c[nH]c3ccccc23)c1O | -1 | 13 | -5 | 144* | -5 | 1 | 138* | 114 | 94
O=c1c2ccccc2ncn1Cc1ccco1 | 2 | 17 | 0 | 147* | -1 | 7 | 145* | 100 | 95
SMILES | FXIIa inh | AHR activator | thrombin 1536 | STAT3 act-1 | FXIa inh | hK5 inh | STAT3 act-2 | NFkB act 2 | STAT1 act STAT3c
CCn1c(=O)c(C(=O)NCCc2ccccc2)c(O)c2ccccc21 | 13 | 42 | 0 | 137* | -1 | 17 | 134* | 106 | 100
C=CC[C@@H](CC(=O)N[C@H](CO)Cc1ccccc1)C(=O)NC[C@H](OC(=O)[C@@H](CC=C)Cc1ccc(F)cc1)c1ccccc1 | . | 1 | . | . | . | . | . | . | .
CCOC(=O)Cc1csc2nc(-c3ccccc3)nn12 | 8 | 0 | -3 | . | 1 | -3 | . | . | .
O=C(Cc1ccccc1)c1nc2ccccc2s1 | 7 | 46 | -2 | 143* | 5 | -11 | 164* | 128* | 128*
Cc1ccc(NC(=S)Nc2cccc3cnccc23)cc1 | 4 | 17 | -1 | 137* | -2 | -3 | 143* | 97 | 98
O=C(CN1CCNCC1)Nc1ccc(Oc2ccccc2)cc1 | 5 | 11 | 2 | 141* | -1 | 2 | 139* | 111 | 106
COc1ccc(C2c3[nH]c4ccccc4c3CCN2C(=O)c2cn3ccccc3n2)c(F)c1 (stereo unspecified) | 7 | 18 | 0 | 161* | -1 | . | 159* | 111 | 105
CC1=NN(c2ccccc2)C(=O)/C1=C/c1ccc[nH]1 | 10 | 85* | -10 | 150* | 5 | -16 | 160* | 120 | 117
O=S(=O)(c1ccccc1)n1ccc2ccccc21 | -3 | 17 | -4 | 139* | -7 | -5 | 126 | 102 | 99
Cc1nnc(NC(=O)c2oc3c(ccc4ccccc43)c2C)s1 | 15 | 40 | 2 | 150* | -2 | -24 | 146* | 106 | 102
C=CCOC(=O)Nc1c(C(=O)OC)[nH]c2ccccc12 | 2 | 57* | -3 | 148* | -6 | -13 | 150* | 105 | 93
COc1cc(C(=O)NCC(=O)NNC(=O)C2COc3ccccc3O2)cc(OC)c1OC (stereo unspecified) | . | 2 | . | . | . | . | . | . | .
Cn1c(=O)oc2cc(S(=O)(=O)NCCC(=O)N3CCc4ccccc43)ccc21 | -1 | 14 | 3 | 140* | 1 | 0 | 124 | 102 | 99
Cc1ccc(C(C)(C)C)c(SCC(=O)Nc2nnc(C)s2)c1 | . | 9 | . | . | . | . | . | . | .
Cc1ccc(-n2nc(C)c3c2OC(N)=C(C#N)C3c2ccoc2)cc1 (stereo unspecified) | 16 | 51* | 8 | 177* | 0 | -8 | 153* | 104 | 91
COCCNC(=O)C(=O)NCC1OCCCN1S(=O)(=O)c1cccs1 (stereo unspecified) | 7 | 1 | -3 | 87 | 3 | -9 | . | . | .
O=c1cnnc(Nc2cccc(F)c2)[nH]1 | 9 | 21 | -2 | 142* | 0 | 1 | 148* | 104 | 93
O=C(CSc1c2c(nc3cc(Cl)ccc13)CCCC2)NCc1ccco1 | 0 | 5 | -4 | 105 | 0 | -10 | . | . | .
